One series deals with C3H 10T1/2. The experiment in a line: Osteogenetic activity in mouse C3H10T1/2 cells assessed as increase in osteocalcin expression at 3.3 uM after 10 days by RT-PCR analysis relative to control. The format is functional.
A further series addresses Sonic hedgehog protein (Mus musculus, UniProt Q62226). Briefly: Activation of SHh in mouse Light2 cells assessed as induction of Gli-mediated luciferase activity after 24 hrs by reporter gene assay. Type of series: cell-based. Put shortly:
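SHHLight2 cells (8×Gli response elements driving firefly luciferase; constitutive Renilla) seeded at 10,000 cells/well in DMEM/10% FCS. After 24 h, compound added in DMEM/0.5% FCS, triplicate wells. Firefly and Renilla luciferase read 24 h later; firefly divided by Renilla per well, expressed relative to DMSO-treated cells.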

Series [1] can be described thus: Metabolic stability in human liver microsomes assessed as compound remaining after 1 hr. Type of series: ADME, Microsome. Particulars: read-out: Stability.
The nature of series [2]: Half life in human liver microsomes incubated up to 120 mins at pH 7.4. Type of series: ADME, Microsome.
Series [3] in a line: Half life in human liver microsomes incubated up to 60 mins. Type of series: ADME, Microsome. The essentials:
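Pooled human liver microsomes with NADPH; sampling at 0, 15, 30, 45 and 60 min to derive intrinsic clearance half-life.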

The subject of series [4] is Rattus norvegicus. The experiment in a line: Osteogenetic activity in Sprague-Dawley rat assessed as increase in bone volume in callus at 4 mg/kg measured after 8 weeks by MicroCT analysis. The format is functional, organism-based. Also on record: dose 4 mg/kg. The essentials:
(§1)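 Sprague Dawley rats; compound in DMSO at 50 mg/mL, 40 µL loaded onto collagen sponge, held 1–2 h at room temperature, implanted bilaterally between L4 and L5 after decorticating transverse processes; 4 mg/kg. After 8 weeks, segment stability scored by manual palpation (n = 10/group, Kruskal-Wallis); formalin-fixed tissue scanned by microCT at 18 µm resolution for callus bone volume.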

The subject of series [5] is Rattus norvegicus. The experiment in a line: Osteogenetic activity in Sprague-Dawley rat assessed as increase in mechanical stability of the vertebral segments at 4 mg/kg measured after 8 weeks by manual palpation. Also on record: dose 4 mg/kg. Type of series: functional, organism-based. The essentials:
as §1

The source made the active and inactive calls. No cut-off for these calls is given here.

Chain of Sonic hedgehog protein (Q62226 25-198 limits assumed): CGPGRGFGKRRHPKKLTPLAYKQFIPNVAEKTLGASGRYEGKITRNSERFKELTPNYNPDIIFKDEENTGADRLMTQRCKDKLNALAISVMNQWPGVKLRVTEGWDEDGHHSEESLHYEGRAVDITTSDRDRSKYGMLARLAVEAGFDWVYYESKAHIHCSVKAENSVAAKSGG

As to `CCCCC[C@](C)(O)[C@H]1CC[C@H]2[C@@H]3C[C@H](O)[C@H]4C[C@@H](O)CC[C@]4(C)[C@H]3CC[C@@]21C`, the “fold change (FC)” value in the series with C3H 10T1/2 is recorded as 4. For the same compound, the EC50 on Sonic hedgehog protein was 6.6 µM.

Consider `CCCCCC[C@@](O)(CC)[C@H]1CC[C@H]2[C@@H]3C[C@H](O)[C@H]4C[C@@H](O)CC[C@]4(C)[C@H]3CC[C@]12C`, for which, in series [1], the remaining at 1 h amounted to 9%. For the same compound, at Sonic hedgehog protein, the EC50 is 2.9 µM.

Regarding `C[C@]12CC[C@H](O)C[C@@H]1[C@@H](O)C[C@@H]1[C@@H]2CC[C@@]2(C)[C@H]1CC[C@@H]2[C@@](C)(O)CCCc1ccccc1`, the “fold change (FC)” value in the series with C3H 10T1/2 turned out to be 2. Moreover, the remaining at 1 h in series [1] was determined as 1%. Besides, the EC50 at Sonic hedgehog protein is 2.5 µM.

For `[2H][C@@H](CC(C)C)[C@H]([2H])[C@](C)(O)[C@H]1CC[C@H]2[C@@H]3C[C@H](O)[C@H]4C[C@@H](O)CC[C@]4(C)[C@H]3CC[C@]12C`, the half-life in series [2] was greater than 120 min. Also, the EC50 on Sonic hedgehog protein was 1 µM.

As to `C[C@]12CC[C@H](O)C[C@@H]1[C@@H](O)C[C@@H]1[C@@H]2CC[C@@]2(C)[C@H]1CC[C@@H]2[C@@](C)(O)CCCc1ccncc1`, the “fold change (FC)” value in the series with C3H 10T1/2 stood at 2. Besides, the EC50 at Sonic hedgehog protein was greater than 5 µM.

On to `COCCCC[C@](C)(O)[C@H]1CC[C@H]2[C@@H]3C[C@H](O)[C@H]4C[C@@H](O)CC[C@]4(C)[C@H]3CC[C@@]21C`, for which, in the series on C3H 10T1/2, the “fold change (FC)” value was determined as 3. The remaining at 1 h in series [1] is 35%. The EC50 at Sonic hedgehog protein turned out to be 3.1 µM.

With `CC(C)CCC[C@@](C)(O)[C@H]1CC[C@H]2[C@@H]3C[C@H](O)[C@H]4C[C@@H](O)CC[C@]4(C)[C@H]3CC[C@@]21C`, the EC50 on Sonic hedgehog protein is greater than 10 µM.

With `CC(C)CCC[C@](C)(O)[C@H]1CC[C@H]2[C@@H]3C[C@H](O)[C@H]4C[C@@H](O)CC[C@]4(C)[C@H]3CC[C@@]21C`, the half-life in series [3] was 4 min. Besides, the result with Rattus norvegicus [4] and in the series with Rattus norvegicus [4] (tested as the 2H-labelled form) was Active. The “fold change (FC)” value in the series on C3H 10T1/2 stood at 15. The outcome in the series on Rattus norvegicus [5] and with Rattus norvegicus [5] (tested as the 2H-labelled form) was inactive. Moreover, the remaining at 1 h in series [1] is 3%. Moreover, the EC50 on Sonic hedgehog protein is 0.8 µM.

On to `CCCCCC[C@@](O)(c1ccccc1)[C@H]1CC[C@H]2[C@@H]3C[C@H](O)[C@H]4C[C@@H](O)CC[C@]4(C)[C@H]3CC[C@@]21C`, for which, in series [1], the remaining at 1 h amounted to 69%. The EC50 on Sonic hedgehog protein is greater than 10 µM.

For `C[C@]12CC[C@H](O)C[C@@H]1[C@@H](O)C[C@@H]1[C@@H]2CC[C@@]2(C)[C@H]1CC[C@@H]2[C@@](C)(O)CCCc1cccnc1`, at Sonic hedgehog protein, the half-maximal effective concentration (EC50) was found to be 1.2 µM.

On to `[2H]C([2H])(CCCC)C([2H])([2H])[C@](C)(O)[C@H]1CC[C@H]2[C@@H]3C[C@H](O)[C@H]4C[C@@H](O)CC[C@]4(C)[C@H]3CC[C@@]21C`, for which the “fold change (FC)” value in the series on C3H 10T1/2 is reported as 35. The remaining at 1 h in series [1] was determined as 100%. At Sonic hedgehog protein, the EC50 was found to be 0.3 µM.

Turning to `CCCCCC[C@](C)(O)[C@H]1CC[C@H]2[C@@H]3C[C@H](O)[C@H]4C[C@@H](O)CC[C@]4(C)[C@H]3CC[C@@]21C`, the outcome in the series on Rattus norvegicus [4] was Active. Moreover, the “fold change (FC)” value in the series on C3H 10T1/2 is given as 36. Also, the outcome in the series on Rattus norvegicus [5] was inactive. For the same compound, the remaining at 1 h in series [1] turned out to be 2%. Also, the EC50 on Sonic hedgehog protein was found to be 0.4 µM.

`[2H][C@H](CC(C)C)[C@@H]([2H])[C@](C)(O)[C@H]1CC[C@H]2[C@@H]3C[C@H](O)[C@H]4C[C@@H](O)CC[C@]4(C)[C@H]3CC[C@]12C`: the half-life in series [3] turned out to be 5 min. Also, the EC50 on Sonic hedgehog protein worked out at 1.1 µM.

As for `[2H]C([2H])(CC(C)C)C([2H])([2H])[C@](C)(O)[C@H]1CC[C@H]2[C@@H]3C[C@H](O)[C@H]4C[C@@H](O)CC[C@]4(C)[C@H]3CC[C@@]21C`, the “fold change (FC)” value with C3H 10T1/2 is 17. The remaining at 1 h in series [1] amounted to 100%. Further, the half-life in series [2] is greater than 120 min. For the same compound, the EC50 at Sonic hedgehog protein is 0.8 µM.

On to `CCCCCCC[C@](C)(O)[C@H]1CC[C@H]2[C@@H]3C[C@H](O)[C@H]4C[C@@H](O)CC[C@]4(C)[C@H]3CC[C@@]21C`, for which the “fold change (FC)” value with C3H 10T1/2 was determined as 17. Moreover, the EC50 at Sonic hedgehog protein was found to be 0.5 µM.

Values taken from ChEMBL document CHEMBL2086367, “Novel oxysterols activate the Hedgehog pathway and induce osteogenesis” (Bioorg Med Chem Lett, 2012).
